This is an account of results in ChEMBL document CHEMBL4811225 (J Med Chem, 2021).

By IC50 is commonly meant the midpoint of a concentration-inhibition curve. One may read the inhibition as the percentage by which the read-out fell short of the control.

Assay [1] concerns the target Neuronal acetylcholine receptor; alpha2/beta4 (Homo sapiens, UniProt P30926+Q15822). Kind of assay: Inhibition of human alpha2beta4 nAChR expressed in Xenopus laevis oocytes assessed as inhibition of acetylcholine-induced current response by two-electrode voltage-clamp method. In kind it is cell-based, Oocyte. In a few lines:
(§1)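 TEVC on stage IV–V oocytes 1–5 days after equal-ratio cRNA injection (α2β4, α3β4, α4β4, α7). ACh 300 μM, 1 s pulses at 60 s intervals under frog saline perfusion. Peptide perfused to 1 μM, normalized to average of three control responses; higher concentrations by 5 min static bath. IC50 with 95% CI, n oocytes.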

Assay [2] has as its target Neuronal acetylcholine receptor; alpha9/alpha10 (Homo sapiens) (UniProt Q9UGM1+Q9GZZ6). The experiment in a line: Inhibition of human alpha9alpha10 nAChR expressed in Xenopus laevis oocytes assessed as inhibition of acetylcholine-induced current response at 10 uM by two-electrode voltage-clamp method relative to control. To be noted: Oocyte. In kind it is cell-based. The method in brief: (§2)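 Oocytes (stage IV–V) injected with equal-ratio cRNAs of cloned subunits; TEVC 1–5 days post-injection. ACh 100 μM for β2-containing and α9α10 subtypes, 1 s pulses every 60 s. Peptide 10 μM in 5 min static bath; response normalized to ACh response after 5 min control-saline bath; mean ± SD, n = 4.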

For assay [3], the target named is Neuronal acetylcholine receptor; alpha4/beta2 (Rattus norvegicus) (UniProt P09483+P12390). The experiment in a line: Inhibition of rat alpha4beta2 nAChR expressed in Xenopus laevis oocytes assessed as inhibition of acetylcholine-induced current response at 10 uM by two-electrode voltage-clamp method relative to control. It is filed as cell-based. The conditions noted are these: Oocyte. In a few lines:
as §2

Assay [4] addresses Nicotinic acetylcholine receptor alpha6/alpha3/beta2/beta3 (Rattus norvegicus, UniProt P04757+P12390+P12391+P43143). It is filed as cell-based, Oocyte.
For assay [5], the species on record is Rattus norvegicus. Kind of assay: Selectivity ratio of IC50 for rat alpha9alpha10 nAChR to IC50 for rat alpha6/alpha3beta4 nAChR. In a few lines:
(§3)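 Ratio of each subtype's IC50, from TEVC inhibition of ACh-evoked currents in X. laevis oocytes, to the IC50 at the same species' α6/α3β4 nAChR; IC50 values with 95% CI, n = number of oocytes.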

Assay [6] is filed under the species Rattus norvegicus. Kind of assay: Selectivity ratio of IC50 for rat alpha4beta4 nAChR to IC50 for rat alpha6/alpha3beta4 nAChR. The method in brief: as §3
For assay [7], the species on record is Homo sapiens. Kind of assay: Selectivity ratio of IC50 for human alpha4beta4 nAChR to IC50 for human alpha6/alpha3beta4 nAChR. The method in brief:
as §3

For assay [8], the species on record is Rattus norvegicus. The experiment in a line: Selectivity ratio of IC50 for rat alpha2beta4 nAChR to IC50 for rat alpha6/alpha3beta4 nAChR. In a few lines:
as §3

Assay [9] deals with Neuronal acetylcholine receptor; alpha4/beta4 (Rattus norvegicus) (UniProt P09483+P12392). Kind of assay: Inhibition of rat alpha4beta4 nAChR expressed in Xenopus laevis oocytes assessed as inhibition of acetylcholine-induced current response at 10 uM by two-electrode voltage-clamp method relative to control. It is filed as cell-based. The conditions noted are these: Oocyte. The method in brief: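 Stage IV–V X. laevis oocytes expressing equal-ratio cRNAs of α2β4, α3β4, α4β4 or α7 subunits; TEVC 1–5 days after injection. ACh 300 μM, 1 s at 60 s intervals. 10 μM peptide as 5 min static bath, normalized to ACh response after 5 min bath of control saline; mean ± SD, n = 4.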
For orientation: Two-electrode voltage clamp is typically applied to oocytes expressing channels or transporters.

In assay [10] the target is Neuronal acetylcholine receptor; alpha3/beta2 (Homo sapiens, UniProt P17787+P32297). The experiment in a line: Inhibition of human alpha3beta2 nAChR expressed in Xenopus laevis oocytes assessed as inhibition of acetylcholine-induced current response at 10 uM by two-electrode voltage-clamp method relative to control. In kind it is cell-based. The conditions noted are these: Oocyte. In a few lines: as §2

In assay [11] the target is Nicotinic acetylcholine receptor alpha-1/beta-1/delta/epsilon (Homo sapiens) (UniProt P02708+P11230+Q07001+Q04844). Kind of assay: Inhibition of human alpha1beta1deltaepsilon nAChR expressed in Xenopus laevis oocytes assessed as inhibition of acetylcholine-induced current response at 10 uM by two-electrode voltage-clamp method relative to control. In kind it is cell-based. To be noted: Oocyte. In a few lines: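 Human α1, β1, δ and ε cDNAs injected in equal ratios into the nucleus of stage IV–V X. laevis oocytes; TEVC 1–5 days later. ACh 100 μM, 1 s pulses at 60 s intervals. Peptide 10 μM applied as 5 min static bath; response normalized to ACh response after 5 min bath of control saline; mean ± SD, n = 4.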

The species entered for assay [12] is Rattus norvegicus. The experiment in a line: Selectivity ratio of IC50 for rat alpha6/alpha3beta2beta3 nAChR to IC50 for rat alpha6/alpha3beta4 nAChR. In a few lines:
as §3

Assay [13] concerns the target Nicotinic acetylcholine receptor alpha6/alpha3/beta4 (Rattus norvegicus) (UniProt P04757+P12392+P43143). The conditions noted are these: Oocyte.
The target of assay [14] is Neuronal acetylcholine receptor; alpha4/beta2 (Rattus norvegicus, UniProt P09483+P12390). It is filed as cell-based, Oocyte.
Neuronal acetylcholine receptor; alpha4/beta2, sequence (P09483 whole entry): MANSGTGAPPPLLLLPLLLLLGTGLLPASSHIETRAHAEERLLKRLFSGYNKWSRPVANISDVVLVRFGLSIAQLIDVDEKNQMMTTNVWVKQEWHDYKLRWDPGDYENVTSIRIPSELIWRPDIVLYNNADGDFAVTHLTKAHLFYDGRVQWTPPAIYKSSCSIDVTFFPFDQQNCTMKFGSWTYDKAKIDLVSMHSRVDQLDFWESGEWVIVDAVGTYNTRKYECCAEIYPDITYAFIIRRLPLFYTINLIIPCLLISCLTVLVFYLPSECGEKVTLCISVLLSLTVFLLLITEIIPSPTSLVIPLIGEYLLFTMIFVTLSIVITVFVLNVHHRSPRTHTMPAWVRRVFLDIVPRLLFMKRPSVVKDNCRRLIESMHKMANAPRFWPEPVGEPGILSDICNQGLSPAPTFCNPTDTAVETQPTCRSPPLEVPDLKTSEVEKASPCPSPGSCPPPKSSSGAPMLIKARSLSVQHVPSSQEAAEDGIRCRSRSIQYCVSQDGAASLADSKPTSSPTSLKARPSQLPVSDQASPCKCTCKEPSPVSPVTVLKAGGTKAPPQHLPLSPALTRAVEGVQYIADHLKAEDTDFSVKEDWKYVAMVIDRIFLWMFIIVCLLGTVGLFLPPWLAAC
Neuronal acetylcholine receptor; alpha4/beta2, sequence (P12390 whole entry): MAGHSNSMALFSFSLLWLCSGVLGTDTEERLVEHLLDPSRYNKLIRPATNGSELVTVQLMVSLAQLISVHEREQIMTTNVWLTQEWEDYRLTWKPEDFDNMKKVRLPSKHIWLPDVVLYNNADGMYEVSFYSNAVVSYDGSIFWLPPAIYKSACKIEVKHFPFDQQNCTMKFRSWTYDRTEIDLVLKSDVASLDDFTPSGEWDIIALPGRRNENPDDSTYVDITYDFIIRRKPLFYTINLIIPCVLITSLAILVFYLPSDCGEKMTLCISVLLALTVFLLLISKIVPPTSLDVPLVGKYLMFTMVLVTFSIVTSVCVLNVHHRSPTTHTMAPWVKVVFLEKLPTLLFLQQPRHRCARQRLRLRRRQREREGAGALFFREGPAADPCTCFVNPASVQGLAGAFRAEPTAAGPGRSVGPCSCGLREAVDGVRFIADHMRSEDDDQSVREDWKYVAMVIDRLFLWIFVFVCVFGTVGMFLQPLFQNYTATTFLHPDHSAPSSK
The target in assay [15] is Neuronal acetylcholine receptor subunit alpha-6/alpha-3 (Homo sapiens) (UniProt P32297+Q15825). The experiment in a line: Inhibition of human alpha6beta4 nAChR expressed in Xenopus laevis oocytes assessed as recovery of acethylcholine-evoked currents at 10 uM treated for 10 mins followed by compound washout by two-electrode voltage-clamp method relative to control. In kind it is cell-based. Also on record: scale not given: the % may be the effect or the level left. To be noted: Oocyte.

Assay [16] concerns the target Neuronal acetylcholine receptor; alpha2/beta2 (Rattus norvegicus, UniProt P12389+P12390). Kind of assay: Inhibition of rat alpha2beta2 nAChR expressed in Xenopus laevis oocytes assessed as inhibition of acetylcholine-induced current response by two-electrode voltage-clamp method. It is filed as cell-based, Oocyte. The method in brief: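 Two-electrode voltage clamp of stage IV–V oocytes 1–5 days after equal-ratio cRNA injection; ACh 100 μM (β2-containing subtypes, α9α10), 1 s every 60 s in frog saline. Peptide perfused up to 1 μM, responses normalized to mean of three control responses; above 1 μM, 5 min static bath. IC50 with 95% CI; n = oocytes.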

Assay [17] is filed under the species Rattus norvegicus. Kind of assay: Selectivity ratio of IC50 for rat alpha7 nAChR to IC50 for rat alpha6/alpha3beta4 nAChR. The method in brief: as §3
Assay [18] deals with Neuronal acetylcholine receptor; alpha2/beta4 (Rattus norvegicus, UniProt P12389+P12392). Kind of assay: Inhibition of rat alpha2beta4 nAChR expressed in Xenopus laevis oocytes assessed as inhibition of acetylcholine-induced current response by two-electrode voltage-clamp method. It is filed as cell-based, Oocyte. In a few lines: as §1
Neuronal acetylcholine receptor; alpha2/beta4 (Rattus norvegicus, UniProt P12389+P12392), sequence (P12389 whole entry): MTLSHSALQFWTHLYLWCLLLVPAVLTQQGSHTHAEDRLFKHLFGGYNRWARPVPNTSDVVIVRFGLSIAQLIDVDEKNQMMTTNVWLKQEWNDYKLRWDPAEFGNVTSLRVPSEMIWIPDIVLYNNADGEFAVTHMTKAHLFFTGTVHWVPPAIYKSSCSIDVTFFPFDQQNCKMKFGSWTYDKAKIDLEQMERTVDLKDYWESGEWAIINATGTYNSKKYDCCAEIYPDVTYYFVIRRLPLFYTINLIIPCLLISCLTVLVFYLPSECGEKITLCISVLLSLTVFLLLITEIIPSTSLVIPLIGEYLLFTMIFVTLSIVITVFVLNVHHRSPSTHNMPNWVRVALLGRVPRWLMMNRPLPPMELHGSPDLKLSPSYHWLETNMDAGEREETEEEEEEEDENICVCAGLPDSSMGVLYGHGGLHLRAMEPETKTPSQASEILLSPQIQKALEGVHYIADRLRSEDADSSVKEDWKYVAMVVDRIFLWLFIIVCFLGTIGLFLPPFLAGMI
Neuronal acetylcholine receptor; alpha2/beta4 (Rattus norvegicus, UniProt P12389+P12392), sequence (P12392 whole entry): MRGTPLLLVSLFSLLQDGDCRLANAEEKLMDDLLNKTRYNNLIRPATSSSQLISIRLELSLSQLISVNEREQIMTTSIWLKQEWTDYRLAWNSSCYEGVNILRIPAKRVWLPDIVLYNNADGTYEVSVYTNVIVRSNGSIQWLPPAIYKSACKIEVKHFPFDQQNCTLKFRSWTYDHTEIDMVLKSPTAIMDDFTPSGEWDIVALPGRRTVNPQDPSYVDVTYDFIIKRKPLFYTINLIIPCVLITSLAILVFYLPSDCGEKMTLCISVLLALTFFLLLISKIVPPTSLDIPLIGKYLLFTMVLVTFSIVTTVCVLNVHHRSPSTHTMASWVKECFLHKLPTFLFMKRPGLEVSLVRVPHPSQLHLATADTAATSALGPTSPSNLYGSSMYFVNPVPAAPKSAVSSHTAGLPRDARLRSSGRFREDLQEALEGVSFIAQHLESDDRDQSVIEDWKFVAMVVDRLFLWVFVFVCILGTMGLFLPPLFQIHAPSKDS
Assay [19] is filed under the species Homo sapiens. The experiment in a line: Selectivity ratio of IC50 for human alpha2beta4 nAChR to IC50 for human alpha6/alpha3beta4 nAChR. The method in brief:
as §3

The target of assay [20] is Neuronal acetylcholine receptor subunit alpha-7 (Homo sapiens, UniProt P36544). Kind of assay: Inhibition of human alpha7 nAChR expressed in Xenopus laevis oocytes assessed as inhibition of acetylcholine-induced current response by two-electrode voltage-clamp method. It is filed as cell-based, Oocyte. The method in brief:
as §1

Assay [21] addresses Nicotinic acetylcholine receptor alpha-1/beta-1/delta/epsilon (Homo sapiens, UniProt P02708+P11230+Q04844+Q07001). Kind of assay: Inhibition of human alpha1beta1deltaepsilon nAChR expressed in Xenopus laevis oocytes assessed as inhibition of acetylcholine-induced current response by two-electrode voltage-clamp method. In kind it is cell-based, Oocyte. The method in brief: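 Stage IV–V X. laevis oocytes nucleus-injected with equal ratios of human α1, β1, δ, ε cDNAs; TEVC 1–5 days after injection. ACh 100 μM, 1 s every 60 s.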

The species named for assay [22] is Homo sapiens. The experiment in a line: Selectivity ratio of IC50 for human alpha6/alpha3beta2beta3 nAChR to IC50 for human alpha6/alpha3beta4 nAChR. In a few lines: as §3

Where a SMILES comes first, the peptide text is derived from it. Bridges are numbered along the chain shown (N, C = ends). Bounds are passed on as bounds.

Nicotinic acetylcholine receptor alpha-1/beta-1/delta/epsilon, sequence (P02708 whole entry): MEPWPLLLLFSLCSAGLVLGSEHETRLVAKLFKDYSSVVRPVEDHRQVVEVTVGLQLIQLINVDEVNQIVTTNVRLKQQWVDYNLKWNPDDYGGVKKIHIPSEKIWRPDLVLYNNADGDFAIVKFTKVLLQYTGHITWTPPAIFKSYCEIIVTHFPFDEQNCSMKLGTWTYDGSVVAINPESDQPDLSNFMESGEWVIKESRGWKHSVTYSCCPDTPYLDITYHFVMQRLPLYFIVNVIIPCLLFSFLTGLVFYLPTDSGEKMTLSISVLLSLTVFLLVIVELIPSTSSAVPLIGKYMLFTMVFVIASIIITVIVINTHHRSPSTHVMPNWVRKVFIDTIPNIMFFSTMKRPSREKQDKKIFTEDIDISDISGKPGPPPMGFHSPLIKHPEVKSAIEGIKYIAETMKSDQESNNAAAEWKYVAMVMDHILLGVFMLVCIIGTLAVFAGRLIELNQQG
Nicotinic acetylcholine receptor alpha-1/beta-1/delta/epsilon, sequence (P11230 whole entry): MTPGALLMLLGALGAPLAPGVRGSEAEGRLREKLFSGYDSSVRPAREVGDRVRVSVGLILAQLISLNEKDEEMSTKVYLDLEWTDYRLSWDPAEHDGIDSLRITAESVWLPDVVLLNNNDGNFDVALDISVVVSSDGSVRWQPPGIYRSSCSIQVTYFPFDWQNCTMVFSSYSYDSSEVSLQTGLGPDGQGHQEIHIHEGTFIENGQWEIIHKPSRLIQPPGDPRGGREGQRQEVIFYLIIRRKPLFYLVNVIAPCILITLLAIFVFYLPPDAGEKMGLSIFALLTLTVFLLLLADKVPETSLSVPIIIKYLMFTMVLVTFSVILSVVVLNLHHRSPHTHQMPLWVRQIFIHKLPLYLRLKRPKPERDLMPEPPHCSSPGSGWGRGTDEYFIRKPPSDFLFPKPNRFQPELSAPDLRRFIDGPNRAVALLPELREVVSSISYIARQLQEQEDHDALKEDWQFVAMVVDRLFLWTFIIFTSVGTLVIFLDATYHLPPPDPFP
Nicotinic acetylcholine receptor alpha-1/beta-1/delta/epsilon, sequence (Q07001 whole entry): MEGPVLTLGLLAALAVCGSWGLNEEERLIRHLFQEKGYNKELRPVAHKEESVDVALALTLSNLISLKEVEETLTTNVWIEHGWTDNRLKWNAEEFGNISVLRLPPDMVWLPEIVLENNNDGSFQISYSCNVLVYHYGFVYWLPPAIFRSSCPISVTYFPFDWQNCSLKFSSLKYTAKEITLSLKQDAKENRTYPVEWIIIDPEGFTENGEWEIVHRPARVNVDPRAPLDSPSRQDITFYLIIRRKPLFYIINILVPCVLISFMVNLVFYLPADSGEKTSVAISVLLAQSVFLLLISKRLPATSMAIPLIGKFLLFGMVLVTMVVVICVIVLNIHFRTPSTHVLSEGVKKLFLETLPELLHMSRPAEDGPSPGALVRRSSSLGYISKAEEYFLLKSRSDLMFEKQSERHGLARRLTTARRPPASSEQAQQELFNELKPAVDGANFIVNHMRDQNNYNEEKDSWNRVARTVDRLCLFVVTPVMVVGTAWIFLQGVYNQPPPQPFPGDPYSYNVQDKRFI
Nicotinic acetylcholine receptor alpha-1/beta-1/delta/epsilon, sequence (Q04844 whole entry): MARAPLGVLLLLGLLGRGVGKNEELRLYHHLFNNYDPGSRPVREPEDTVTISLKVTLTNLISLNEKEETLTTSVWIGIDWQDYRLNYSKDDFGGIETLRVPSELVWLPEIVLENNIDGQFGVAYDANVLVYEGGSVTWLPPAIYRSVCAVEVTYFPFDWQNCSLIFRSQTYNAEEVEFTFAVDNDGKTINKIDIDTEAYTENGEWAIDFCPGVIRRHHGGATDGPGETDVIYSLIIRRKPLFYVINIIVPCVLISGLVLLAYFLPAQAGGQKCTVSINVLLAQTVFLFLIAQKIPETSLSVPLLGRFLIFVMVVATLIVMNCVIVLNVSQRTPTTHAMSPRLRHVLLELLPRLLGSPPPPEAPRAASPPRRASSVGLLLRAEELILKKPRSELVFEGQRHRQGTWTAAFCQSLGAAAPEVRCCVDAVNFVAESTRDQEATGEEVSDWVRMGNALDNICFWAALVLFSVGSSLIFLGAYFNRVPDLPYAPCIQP
Neuronal acetylcholine receptor; alpha2/beta2, sequence (P12389 whole entry, the tested form may be a part): as the sequence (P12389 whole entry) above
Neuronal acetylcholine receptor; alpha2/beta2, sequence (P12390 whole entry, the tested form may be a part): as the sequence (P12390 whole entry) above
Neuronal acetylcholine receptor subunit alpha-7, sequence (P36544 whole entry): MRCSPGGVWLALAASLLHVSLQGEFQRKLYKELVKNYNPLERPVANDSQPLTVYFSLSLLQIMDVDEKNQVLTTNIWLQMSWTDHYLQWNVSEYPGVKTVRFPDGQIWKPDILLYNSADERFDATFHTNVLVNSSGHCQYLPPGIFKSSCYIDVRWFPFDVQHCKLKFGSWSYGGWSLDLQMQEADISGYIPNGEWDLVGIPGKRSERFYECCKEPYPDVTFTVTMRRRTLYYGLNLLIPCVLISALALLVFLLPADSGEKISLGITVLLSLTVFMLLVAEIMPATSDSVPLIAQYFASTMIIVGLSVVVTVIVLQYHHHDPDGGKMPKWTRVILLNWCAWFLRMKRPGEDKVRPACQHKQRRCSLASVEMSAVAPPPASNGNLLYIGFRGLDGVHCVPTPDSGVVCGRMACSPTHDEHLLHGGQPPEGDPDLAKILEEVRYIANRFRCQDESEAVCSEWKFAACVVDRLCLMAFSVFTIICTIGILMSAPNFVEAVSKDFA

As to `CC[C@H](C)[C@@H]1NC(=O)[C@H](CCC(=O)O)NC(=O)[C@@H]2CCCN2C(=O)[C@H](Cc2cnc[nH]2)NC(=O)[C@H](CC(N)=O)NC(=O)[C@H](C(C)C)NC(=O)[C@H](CC(N)=O)NC(=O)[C@@H]2CSSC[C@H](NC(=O)CN)C(=O)N[C@@H](CSSC[C@@H](C(N)=O)NC1=O)C(=O)N[C@@H](CO)C(=O)N[C@@H](Cc1cnc[nH]1)C(=O)N1CCC[C@H]1C(=O)N[C@@H](C(C)C)C(=O)N2` (H-GCCSHPVCNVNHPEIC-NH2; disulfide 2-8, 3-16), the IC50 in assay [1] was more than 10 µM; in assay [4], 0.111 µM; in assay [14], more than 10 µM; in assay [16], more than 10 µM; in assay [18] it was more than 10 µM; in [20] it was more than 10 µM. Besides, in [21], the concentration for half-maximal inhibition (IC50) is more than 10 µM. Moreover, the inhibition in [2] was 76%; in assay [3], 81%; in [9] it was 81%; in assay [10], 76%; in assay [11] it was 93%. Further, the Ratio IC50 is more than 20000 in the assay listed under Rattus norvegicus [5]; more than 20000 in the assay filed under Rattus norvegicus [6]; 20100 in the assay filed under Homo sapiens [7]; more than 20000 in the assay filed under Rattus norvegicus [8]; 227 in the assay listed under Rattus norvegicus [12]; more than 20000 in the assay filed under Rattus norvegicus [17]. The Ratio IC50 in the assay filed under Homo sapiens [19] is more than 50000; in the assay filed under Homo sapiens [22], 675. Besides, in assay [13], the deltalogIC50 is -2.4. The Activity in assay [15] amounted to 2%.
